Bioassay records: PubChem BioAssay, several laboratories
Rows were chosen to be rich in hits. Some 4.2% of all compounds tested hit in one or more screens of this group.
KCNQ1 act – potentiators or activators of human KCNQ1 potassium channel; P51787; CHO-K1 KCNQ1, thallium flux FluxOR fluorescence; active compounds read high; 310,000 compounds, 0.35% hits; AID 2648; B-score at 10 µM;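 active means fluorescence ratio B-score, a plate-corrected score, at least three library SD, with initial intensity B-score within 5 SD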
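Test system: CHO-K1 cells stably expressing KCNQ1 / Medium: assay buffer / Also added: depolarizing K+/Tl+ stimulus, K2SO4 and Tl2SO4 each 12.5 mM in 5x stock / Incubation: 90 min dye loading and 20 min compound exposure, both at room temperature / Signal: thallium influx via FluxOR fluorescence, kinetic imaging / Evaluation: B score of baseline-normalized fluorescence ratio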
KCNQ1 block – inhibitors of human KCNQ1 potassium channel | CHO-K1 KCNQ1, FluxOR thallium flux fluorescence; active compounds read high | 310,000 compounds, 1.3% hits | P51787 | B-score at 10 µM;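 active means compounds whose thallium flux B-score, printed positive for inhibition, exceeds three library SD while starting fluorescence stays within three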;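 further: channel opened by potassium depolarization with thallium stimulus after 20 min compound exposure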
SUMO Mot1 rescue – SUMOylation pathway inhibition by Mot1-301 growth rescue. S. cerevisiae Mot1-301 growth rescue, ATP luminescence, 38.5C; percent above DMSO median, 100 means doubled. growth rescue, % at 18.8 µM. 320,000 compounds, 1% hits;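 active means every valid replicate shows activation above 250% relative to neutral control wells; inactive means the rest, any valid replicate at or below 250%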
hERG protect – compounds protecting human hERG from proarrhythmic drug block; CHO-hERG, FluxOR thallium flux, dofetilide IC70 present; activation (rescue from dofetilide block), less the hit threshold, % at 10 µM; 310,000 compounds, 0.51% hits; AID 1511;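 active means activation above the mean of controls blocked by dofetilide plus 5 SD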;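 further: thallium influx through hERG after potassium depolarization seen as dye fluorescence rise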
AI-2 QS mod – modulators of Vibrio harveyi AI-2 quorum sensing system. Vibrio harveyi JMH597 AI-2 luminescence/OD600 ratio, 9 h; active compounds read low; strain lacks LuxN and CqsS sensors; 0 = neutral-control median. activity change, % at 7.5 µM. 300,000 compounds, 0.4% hits; in the data active means activity change below about -75%, passing the limit was not always enough; inconclusive means no clear call, values can overlap the other calls;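 further: luminescence divided by OD600 gain over 9 h not by final OD600 alone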
Cl transport mod – modulates chloride dependent transport by human KCC2 | Q9H2X9 | KCC2 cells, thallium flux FluoZin-2 fluorescence | B-score of Tl+ flux slope (higher = more flux/activation; lower = inhibition) at 10 µM | 190,000 compounds, 2.2% hits;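 active means thallium flux slope and its plate-corrected score both differing from the plate sample mean at a set confidence after two filtering rounds, in either direction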;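 further: slope of fluorescence scaled to starting intensity during 10 to 20 s after thallium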
KCC2 sec1 – confirmation of human KCC2 transport modulators; AID 1713; shares compounds with Cl transport mod; HEK293-KCC2, thallium flux, FluoZin2 fluorescence; active compounds read high; normalised thallium flux (F/F0 slope) at 10 µM; 3,700 compounds, 15% hits;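 active means thallium flux slope above the same plate's solvent-only control mean plus 3 SD; inconclusive means the two replicate wells disagree; inactive means no significant difference from solvent-only control wells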
KCC2 bumet counter – bumetanide-insensitive thallium flux in KCC2 cells with ouabain, counter-screen; shares compounds with Cl transport mod; HEK293-KCC2 + bumetanide/ouabain, thallium flux FluoZin2; active compounds read high; normalized thallium flux at 10 µM; 3,700 compounds, 49% hits;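 active means thallium entry rate above the same plate's blocked-transporter control wells by more than 3 SD; inconclusive means the two repeat wells disagree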;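 further: raw slope of fluorescence over initial fluorescence between 10 and 20 s after thallium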
KCC2 secondary2 – KCC2 (human) modulation, second secondary assay | shares compounds with Cl transport mod | HEK293-KCC2, thallium flux FluoZin2 fluorescence; actives lie on both sides; F/F0 rise rate, 10–20 s post-thallium | normalized thallium flux at 10 µM | 3,700 compounds, 23% hits;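 active means thallium flux slope more than 3 SD above or below the plate's solvent-only control mean, mostly below; inconclusive means the two repeat wells disagreed; inactive means no significant shift from solvent-only controls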
HEK counter1 – parental HEK flux effect, counter-screen. thallium flux rate (normalised fluorescence) at 10 µM. shares compounds with Cl transport mod. 3,700 compounds, 46% hits. AID 1716. HEK293 parental cells, thallium flux FluoZin2, ouabain; baseline-ratio fluorescence slope, 10–20 s after thallium;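 active means thallium flux rate significantly above the same plate's solvent-only control wells, beyond their mean plus 3 SD; inconclusive means the two replicate wells gave conflicting results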
KCC2 retest ouab – modulates human KCC2 on retest with ouabain. shares compounds with Cl transport mod. HEK293-KCC2, thallium flux FluoZin2 fluorescence; bidirectional: low = inhibitor, high = activator. raw Tl+ flux slope (below DMSO = inhibition, above = activation) at 10 µM. 3,700 compounds, 48% hits. AID 1717;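 active means thallium flux slope beyond 3 SD from same-plate DMSO control mean in most replicates, usually higher, sometimes lower; inconclusive means repeat tests gave conflicting results; inactive means no significant difference from controls in most replicates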;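 further: slope of initial-normalized fluorescence between seconds 10 and 20 after thallium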
HEK counter2 – parental HEK flux effect, counter-screen 2; shares compounds with Cl transport mod; thallium flux slope at 10 µM; HEK293 parental, thallium flux FluoZin-2 fluorescence slope; 3,700 compounds, 33% hits;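 active means thallium flux slope above the same plate's solvent-control mean plus 3 SD in both duplicate wells; inconclusive means duplicate wells that disagreed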;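 further: run without ouabain in cells lacking the KCC2 cotransporter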
Of the large screens only hits and unclear results are named; the others gave an inactive call (follow-up assays come after a bar, where shown).

Cc1nc(=S)c2ccccc2[nH]1	none (no result: Cl transport mod)
O=C(CN1C(=O)NC2(CCCC2)C1=O)NCc1ccco1	none (no result: KCNQ1 act, KCNQ1 block, hERG protect, AI-2 QS mod, Cl transport mod)
Cc1cccc(NC(=S)NNC(=O)COc2ccc(Cl)cc2Cl)c1	Cl transport mod 6.47 | KCC2 sec1 inactive | KCC2 bumet counter 0.16 | KCC2 secondary2 inactive | HEK counter1 0.0284 | KCC2 retest ouab 0.0532 | HEK counter2 0.013
COC/C=C/C1=CC2=CC(=O)C(C)(OC(=O)c3cnc4ccccc4n3)C(=O)C2=CO1 (configuration not stated)	none (no result: Cl transport mod)
C[n+]1ccc(C(=O)N/N=C/c2ccco2)cc1	none
COCCCn1c(=O)c2ccccc2n2c(=S)[nH]nc12	none (no result: Cl transport mod)
CC(C)(C)c1cc(-c2n[nH]c(=S)n2-c2ccccc2F)n[nH]1	hERG protect 9.1, Cl transport mod 38.7 | KCC2 sec1 inactive | KCC2 bumet counter 0.0469 | KCC2 secondary2 0.045 | HEK counter1 0.0331 | KCC2 retest ouab 0.0425 | HEK counter2 0.0305
S=c1nc(C2CC2)n(-c2ccccc2)[nH]1	Cl transport mod 4 | KCC2 sec1 0.014 | KCC2 bumet counter 0.012 | KCC2 secondary2 inactive | HEK counter1 0.01 | KCC2 retest ouab inconclusive | HEK counter2 inconclusive
Fc1ccccc1CNc1ccc(Cl)cc1	none (no result: Cl transport mod)
CCOc1c(Cl)cc(/C=C/C(=O)N(CC)CC(=O)NCc2cccs2)cc1OC	none (no result: Cl transport mod)
Cc1noc(C)c1CN1C(=O)NC2(CCc3ccccc3C2)C1=O (configuration not stated)	none | KCC2 sec1 inactive | KCC2 bumet counter inactive | KCC2 secondary2 inactive | HEK counter1 inactive | KCC2 retest ouab inactive | HEK counter2 inactive
Oc1ccc(N=Nc2ccc3c(c2)OCO3)c2ccccc12	KCNQ1 act 9, Cl transport mod 9 | KCC2 sec1 inactive | KCC2 bumet counter 0.011 | KCC2 secondary2 inactive | HEK counter1 0.011 | KCC2 retest ouab 0.02 | HEK counter2 inactive
CN1C(=O)/C(=C/c2cc(C(C)(C)C)c(O)c(C(C)(C)C)c2)NC1=S	Cl transport mod 11.9 | KCC2 sec1 inactive | KCC2 bumet counter 0.0178 | KCC2 secondary2 inactive | HEK counter1 0.0128 | KCC2 retest ouab inactive | HEK counter2 0.0123
O=C1c2ccsc2SCCN1Cc1c(F)cccc1Cl	none (no result: Cl transport mod)
